Source: PubChem (several laboratories)
This is a sample that favours compounds with a hit; in the whole collection about 2.6% have one here.
VIM-2 inhibitor: blocks Pseudomonas aeruginosa VIM-2 metallo-beta-lactamase | inhibition, % at 5.6 µM | 290,000 compounds, 0.89% hits | purified VIM-2, nitrocefin hydrolysis, epi-absorbance fluorescence;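 active means inhibition above the mean of all tested compounds plus 3 SD, cutoff set per screening run, cut at about 7.5% in these data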;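 further: red hydrolysis product quenches plate fluorescence so inhibitors raise well fluorescence; 0% = enzyme with DMSO and 100% = DMSO without enzyme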
Calb FLC: C. albicans growth modulation with fluconazole; C. albicans CaCi-2 + fluconazole, Alamar Blue growth, 48 h; growth inhibition, % (no concentration beside the values); 300,000 compounds, 0.57% hits; AID 1979;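 active means growth inhibition above about 58% in most replicates, limit read from the data, passing the limit was not always enough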;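 further: all wells also contain fluconazole at 8 µg/ml as a sub-toxic cotreatment; 0% = median of DMSO wells and 100% = median of geldanamycin control wells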
IMP-1 inhibitor: blocks Pseudomonas aeruginosa IMP-1 metallo-beta-lactamase. purified IMP-1, nitrocefin hydrolysis, epi-absorbance fluorescence. inhibition, % at 5.6 µM. 290,000 compounds, 0.45% hits;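 active means inhibition above the mean plus 3 SD of all compounds in the same screening run, cut at about 4.5% in these data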;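 further: 0% = IMP-1 with DMSO and 100% = DMSO wells lacking enzyme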
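Assay system: purified recombinant IMP-1 beta-lactamase. Input: IMP-1 0.2 nM before substrate addition. Buffer or medium: Zinc- and detergent-supplemented HEPES buffer, pH 7.1. Schedule: 25 °C, 15 min preincubation, 25 min reaction. Signal: Epi-absorbance fluorescence, 480 nm excitation, 530 nm emission. Evaluation: percent inhibition from optical density relative to buffer-blank wells.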
ARFGAP1 inhibitor: inhibits rat ARF GTPase activating protein 1; Q62848; 360,000 compounds, 0.26% hits; inhibition, % at 16.5 µM; Arfgap1-stimulated ARF1 GTP hydrolysis, GDP FP detection;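 active means inhibition above a per-plate limit, mean inhibition of low control wells plus 3 SD, cut at about 25% in these data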;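 further: 0% = DMSO wells with enzyme and 100% = wells lacking Arfgap1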
Target sequence (Q62848 1-136 limits assumed): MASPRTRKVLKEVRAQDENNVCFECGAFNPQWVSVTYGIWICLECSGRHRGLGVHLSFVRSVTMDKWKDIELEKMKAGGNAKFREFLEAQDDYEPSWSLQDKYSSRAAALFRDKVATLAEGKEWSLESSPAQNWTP
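Assay system: Rat Arfgap1 GAP domain (His6, aa 1-136), purified enzyme | Buffer or medium: HEPES 25 mM pH 7.5, NaCl 150 mM, MgCl2, DTT | Schedule: GTP hydrolysis reaction 2 h at 25 °C | Signal: FP of antibody-bound GDP Alexa 633 tracer, ex 620/em 688 nm | Measure: Percent inhibition of Arfgap1-stimulated GTP hydrolysis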
ASAP1 inh: inhibitors of human ASAP1 ArfGAP activity. Q9ULH1. ASAP1-stimulated ARF1 GTP hydrolysis, GDP FP detection. inhibition, % at 16.5 µM. 360,000 compounds, 0.19% hits. AID 624377; in the data active means inhibition above about 25%;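 further: 0% = vehicle with enzyme and substrate and 100% = no enzyme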
PHOSPHO1 block: inhibitors of human PHOSPHO1 phosphatase; 290,000 compounds, 1.1% hits; AID 1565; recombinant PHOSPHO1, absorbance phosphatase assay; inhibition, % at 13.3 µM; Q8TCT1; in the data active means inhibition above about 60%
Target sequence (Q8TCT1 whole entry, looked up): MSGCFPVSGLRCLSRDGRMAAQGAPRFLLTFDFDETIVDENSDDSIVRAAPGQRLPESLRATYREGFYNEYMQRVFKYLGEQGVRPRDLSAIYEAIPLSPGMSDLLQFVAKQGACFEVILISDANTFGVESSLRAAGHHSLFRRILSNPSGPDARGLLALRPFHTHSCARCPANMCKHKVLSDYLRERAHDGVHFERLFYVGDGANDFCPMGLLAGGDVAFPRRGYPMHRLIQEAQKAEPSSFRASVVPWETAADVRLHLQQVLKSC
* marks the source's active call; other numbers are inactive results; nt = not tested or not shown.

SMILES | VIM-2 inhibitor | Calb FLC | IMP-1 inhibitor | ARFGAP1 inhibitor | ASAP1 inh | PHOSPHO1 block
COc1ccc(NC(=O)CSc2nnnn2C2CCCC2)cc1S(=O)(=O)N1CCOCC1 | nt | nt | nt | 12.3 | 0.5 | nt
O=C(Nc1ccccc1Cl)c1c(F)c(F)c(F)c(F)c1F | -1.1 | -22.4 | 1.2 | -8.4 | 1.1 | nt
O=c1[nH]n2c(=O)c3c([nH]c2c1N=Nc1cccc(Cl)c1)CCCC3 | -3.0 | 21.4 | -6.3 | 12.7 | -0.2 | 75.7*
Cc1ccc(-n2c(-c3cccnc3)n[nH]c2=S)c(C)c1 | -2.5 | 39.6 | -1.9 | 2.6 | -5.6 | 60.1*
Cc1ccc(N2C(=O)[C@@H]3[C@H](C2=O)C2c4ccccc4C=CN2[C@@H]3C(=O)c2ccco2)c(C)c1 (stereo partly specified) | 0.0 | -2.3 | -2.2 | 4.5 | 12.0 | 38.7
O=C(O)CN1CCCC1=Nc1ccccc1 | 2.5 | -11.5 | 4.8* | -12.5 | -6.2 | 16.2
O=C(c1ccoc1)N1CCC2(CC1)Oc1ccc(F)cc1C(=O)C21CC(c2ccccc2)=NO1 (stereo unspecified) | nt | 92.0* | nt | -9.8 | -14.0 | 35.3
COc1ccc(C(C(=O)NC(C)(C)C)n2c(-c3ccc(-c4ccccc4)cc3)nc3ccccc32)cc1 (stereo unspecified) | nt | nt | nt | -4.0 | -2.2 | nt
Cc1ccc(C(=O)NC(=O)OCCn2c(C)cnc2[N+](=O)[O-])cc1 | -1.3 | 88.1* | -2.8 | -0.2 | 4.8 | 31.9
COc1ccc(C(=O)NC(=S)NNC(=O)c2ccc(C)cc2)cc1 | nt | 106.7* | nt | -1.4 | 4.8 | nt
COc1ccc(-c2cc(=O)oc3c(C)c(OCC(=O)Nc4cccnc4)ccc23)cc1 | 0.1 | 1.1 | 6.7* | -1.6 | -5.3 | 18.1
Cc1cc(C)c2nc(NNC(=O)c3cc(-c4cccs4)nc4ccccc34)sc2c1 | -3.8 | 82.5* | -4.3 | 8.3 | -6.3 | -1.2
Cc1cc(S(=O)(=O)Nc2cccc(Cl)c2)c(C)s1 | -1.6 | -53.3 | -2.2 | 5.5 | -4.7 | 1.8
NC(=O)c1c(/N=C/c2cccnc2)sc2c1CCCC2 | -0.5 | 31.1 | 2.1 | -11.3 | 6.4 | 76.8*
O=C(Nc1ccc(Cl)cc1)c1ccc2nsnc2c1 | 0.1 | 3.9 | -0.4 | 5.0 | -9.4 | 2.0
O=C(O)CC1(CC(=O)Nc2ccc(F)cc2F)CCCCC1 | -1.9 | 24.9 | -2.2 | 2.4 | -3.1 | 37.7
O=C(Nc1ccc(Cl)c(-c2nc3ccccc3[nH]2)c1)c1ccc2c(c1)OCO2 | -2.2 | -5.0 | -2.2 | -6.4 | 11.3 | -2.0
CC1C=CC(C)C(C(=O)O)C1C(=O)O (stereo unspecified) | -1.7 | 2.1 | 22.8* | -2.0 | 8.2 | -1.4
COC(=O)c1ccc2nc(NC(=O)CN3C(=O)CCC3=O)sc2c1 | -1.7 | -0.1 | -2.5 | -11.3 | -2.8 | 70.6*
CCn1c(SCC(=O)c2ccc(O)c(O)c2)nnc1-c1ccccc1 | -1.5 | 0.2 | -2.7 | 3.2 | -0.1 | 15.2
Cc1ccc2nc3c(cc(C(=O)NCCN4CCOCC4)c(=N)n3CCCN3CCOCC3)c(=O)n2c1 | 8.9* | 7.5 | -4.1 | nt | nt | 27.0
CCc1nc(N=C(N)N)nc2ccccc12 | 3.3 | -19.5 | -2.8 | -7.4 | -7.3 | 19.9
CN1OC[C@@H]2CN(C(=S)NCCc3ccccc3)[C@H](c3ccc(N4CCCCC4)cc3)C[C@@H]21 | nt | nt | nt | 12.8 | 17.8 | nt
N/C(Cn1cncn1)=N\NC(=O)C(=O)Nc1cccc(C(F)(F)F)c1 | -2.6 | -3.7 | -3.4 | -13.6 | -13.3 | 60.0*
CCC(=S)/C=C1\Sc2ccccc2N1CCCS(=O)(=O)O | 5.8 | 0.1 | -1.6 | 4.7 | 4.9 | 64.4*
SMILES | VIM-2 inhibitor | Calb FLC | IMP-1 inhibitor | ARFGAP1 inhibitor | ASAP1 inh | PHOSPHO1 block
CC(C)OC(=O)C(=O)NNc1ccccc1 | -0.6 | 129.5* | -0.8 | 2.5 | 7.7 | -43.6
Cc1ccc(S(=O)(=O)N2CC(CBr)=CCC2c2ccccc2)cc1 (stereo unspecified) | nt | nt | nt | 3.7 | 12.2 | nt
Cc1ccc(NC(=O)C2(C)CCN2C(=O)C2CCCCC2)cc1C (stereo unspecified) | nt | nt | nt | -0.7 | 9.5 | nt
O=C(Nc1ccc(Nc2ccccc2)cc1)c1ccccc1F | -0.8 | -4.3 | 0.7 | 4.9 | -0.1 | 13.8
CCN(CC)c1ccc(Nc2nc(-c3cccnc3)cs2)cc1 | 3.6 | -2.6 | -2.8 | 4.2 | -5.4 | -15.4
Cc1ccccc1-c1nnc2c3ccccc3c(C)nn12 | -0.1 | 8.9 | -2.4 | 4.7 | -0.2 | -5.8
